A short description of test [1]: reduced viability of SK-BR-3 breast cancer cells – cell-based, 24 h, human, pilot screen (AID 572;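 active = viability at or below 10% of carrier control in both of two separate runs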;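 note: compound exposure lasted between 18 and 24 h rather than exactly 24 h; 100% = carrier-treated control wells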). As to conditions: SK-BR-3 viability, CellTiter-Glo luminescence, at 10 µM, stronger effect = lower value. On the technique in general: In ATP-based viability assays light output follows the ATP content of the culture.
Test [2] in a line: HUVEC growth inhibition – cell-based, human, primary screen (AID 575;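 active = viability at or below 30% in both replicate assays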;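 note: 100% = median of untreated cell wells with 0.1% DMSO on each plate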). Conditions: HUVEC proliferation, CellTiter-Glo luminescence, 72 h; at 10 µM; stronger effect = lower value. In short, it runs like this: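 Assay system: primary human umbilical vein endothelial cells / Buffer or medium: endothelial basal medium with 2% FBS plus growth supplements / Compound dosing: one dose, 10 µM final, 0.1% DMSO / Timing: 72 h treatment at 37 °C / Signal: CTG luminescence / Benchmarks: 32 DMSO-only cell-control wells (high), 32 MePR drug-control wells (low) per plate / Plate: collagen-coated 384-well format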

The nature of test [3]: H69AR cell proliferation blockers – human, duplicate replicates, primary screen (AID 580).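 Note: 100% = mean luminescence of untreated wells and 0% = no signal.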 Conditions: H69AR lung tumor cells viability, ATP luminescence, 72 h; at 10 µM; stronger effect = lower value.
Test [4] can be described thus: MRP1 drug-resistance reversers in H69AR cells – cell-based, doxorubicin co-treatment, pilot screen (AID 601;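 active = viability loss from added drug above about 55%, and viability with drug at most 40%, in both replicates, limit read from the data, passing the limit was not always enough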). Conditions: CellTiter-Glo, 72 h, at 10 µM; for differential viability (reversal): stronger effect = higher value.
Test [5] is described as follows: yeast transport mutant growth inhibition pilot in 384-well plates, post-Golgi transport modulator project (AID 636; in the data active = inhibition above about 31%). As to conditions: absorbance 615 nm, about 18 h, stronger effect = higher value.
Test [6] in a line: growth suppression of yeast trafficking mutant, preliminary HTS, modulators of trafficking downstream of Golgi apparatus project, 1536-format plate, OD 615 nm (AID 637; in the data active = inhibition above about 30%). Conditions: yeast transport mutant growth, absorbance 615 nm, 18 h; stronger effect = higher value.
The mark [7] stands for this setting: H69AR cells + 2 uM doxorubicin, measured here: viability with 2 uM doxorubicin, stronger effect = lower value.
Setting [8] is: H69AR cells, compound alone cytotoxicity.

Where “and” joins values, the source holds several entries; their conditions need not be identical. Equal values may be shown once. Calls of active or inactive are those of the source.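 Rule for the calls, unless noted: active = viability at or under a set limit in both replicates, limit being median viability minus 3 SD (cut at about 48% in these data, passing the limit was not always enough); inconclusive = at or under the limit in just one replicate; inactive = at or above the limit in both replicates.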

The viability is a read-out of living cells in per cent, often relative to untreated cells. Broadly, the inhibition is the drop in the measured response relative to a control, in per cent. For the compound `COc1ccc(C(=O)NCCc2nnc(SCc3nc4ccccc4c(=O)[nH]3)n2C)cc1`, the viability is 101% (inactive) in test [1]; 67.3% (inactive) in test [2]; 83.4% (inactive) in test [3]; 73.8% in test [4] (setting [7]); 83.4% in test [4] (setting [8]). Further, the differential viability (reversal) in test [4] (H69AR cells + 2 uM doxorubicin) is 9.63% (inactive). For the same compound, the inhibition was -5.89% (inactive) in test [5] and 2.42% (inactive) in test [6].

As for `CCOC(=O)c1c2n(c3ccc(O)cc13)CCCCC2`, the viability in test [1] is 111% (inactive); in test [2], 89.7% (inactive); in test [3] it was 82.4% (inactive); in test [4] (setting [7]), 80.6%; in test [4] (setting [8]) it was 82.4%. Moreover, the differential viability (reversal) in test [4] (H69AR cells + 2 uM doxorubicin) was 1.8% (inactive). In addition, the inhibition in test [5] is -7.47% (inactive); in test [6], 0% (inactive).

For the compound `CCOC(=O)c1ccc(NC(=O)CSC2=NC(=O)C(CC)C(=O)N2)cc1` (centres undefined), the viability in test [1] is 94% (inactive); in test [2], 65.8% (inactive); in test [3], 105% (inactive); in test [4] (setting [7]) it was 83.3%; in test [4] (setting [8]), 105%. Further, in test [4] (H69AR cells + 2 uM doxorubicin), the differential viability (reversal) was 22.1% (inactive). Also, the inhibition in test [5] was 0.78% (inactive); in test [6], -2.3% (inactive).

Consider `O=C(Nc1ccc(Cl)c(C(F)(F)F)c1)N1CCCC(O)C1` (centres undefined), for which the viability in test [1] is 98% (inactive); in test [2], 107% (inactive); in test [3], 105% (inactive); in test [4] (setting [7]) it was 83.6%; in test [4] (setting [8]), 105%. The differential viability (reversal) in test [4] (H69AR cells + 2 uM doxorubicin) is 20.9% (inactive). For the same compound, the inhibition in test [5] was -0.78% (inactive); in test [6], -6.23% (inactive).

Turning to `O=S1(=O)CCC(N=Cc2cc(Br)ccc2O)C1` (centres undefined), the viability in test [1] is 94% (inactive); in test [2], 68.9% (inactive); in test [3], 78.1% (inactive); in test [4] (setting [7]) it was 92.4%; in test [4] (setting [8]), 78.1%. For the same compound, the differential viability (reversal) in test [4] (H69AR cells + 2 uM doxorubicin) is -14.3% (inactive). Besides, the inhibition in test [5] was -5.62% (inactive); in test [6], 2.26% (inactive).

Regarding `CCN(CC)CC(=O)Nc1c(C)cccc1C`, the viability in test [1] is 101% (inactive) and 123% (inactive); in test [2], 97.3% (inactive) and 96.1% (inactive); in test [3], 107% (inactive) and 101% (inactive); in test [4] (setting [7]) it was 91.2% and 90%; in test [4] (setting [8]), 107% and 101%. Also, the differential viability (reversal) in test [4] (H69AR cells + 2 uM doxorubicin) was 15.8% (inactive) and 10.7% (inactive). For the same compound, the inhibition in test [5] was -3.38% (inactive); in test [6], -3.67% (inactive) and 1.67% (inactive).

Take `CCc1[nH]nc2c1C1(CCN(C(=O)OCc3ccccc3)CC1)C(C#N)=C(N)O2`: the viability in test [1] is 112% (inactive); in test [2], 85.6% (inactive); in test [3], 85.2% (inactive); in test [4] (setting [7]) it was 85.8%; in test [4] (setting [8]), 85.2%. In addition, the differential viability (reversal) in test [4] (H69AR cells + 2 uM doxorubicin) was -0.55% (inactive). In addition, the inhibition in test [5] was -8.9% (inactive); in test [6] it was 2.1% (inactive).

Consider `COc1ccc(NC(=O)N2CCC(c3nc(-c4cccs4)no3)CC2)cc1`, for which the viability in test [1] was 121% (inactive); in test [2], 98.3% (inactive); in test [3], 95.6% (inactive); in test [4] (setting [7]), 80.2%; in test [4] (setting [8]) it was 95.6%. Further, the differential viability (reversal) in test [4] (H69AR cells + 2 uM doxorubicin) is 15.4% (inactive). Further, the inhibition in test [5] is -2.4% (inactive); in test [6] it was 0.73% (inactive).

Turning to `O=C(NCc1ccco1)c1ccc2c(=O)n(CC3CCCO3)c(=S)[nH]c2c1` (centres undefined), the viability in test [1] is 94% (inactive); in test [2], 76% (inactive); in test [3], 94.4% (inactive); in test [4] (setting [7]) it was 86.9%; in test [4] (setting [8]), 94.4%. The differential viability (reversal) in test [4] (H69AR cells + 2 uM doxorubicin) was 7.56% (inactive). Further, the inhibition in test [5] was -2.73% (inactive); in test [6], -0.66% (inactive).

On to `Cc1ccc(-n2ncc3c(=O)n(CC(=O)N4CCCc5ccccc54)cnc32)cc1C`, for which the viability in test [1] was 82% (inactive); in test [2] it was 60.5% (inactive); in test [3] it was 90.8% (inactive); in test [4] (setting [7]), 101%; in test [4] (setting [8]), 90.8%. Besides, the differential viability (reversal) in test [4] (H69AR cells + 2 uM doxorubicin) is -10% (inactive). In addition, the inhibition in test [5] is 6.08% (inactive); in test [6], -2.73% (inactive).

For `O=C(CSc1nnc(COc2ccc(Cl)cc2)o1)OC1CCCCC1`, the viability is 106% (inactive) in test [1]; 95.5% (inactive) in test [2]; 102% (inactive) in test [3]; 95.9% in test [4] (setting [7]); 102% in test [4] (setting [8]). For the same compound, the differential viability (reversal) in test [4] (H69AR cells + 2 uM doxorubicin) is 6.06% (inactive). The inhibition is 4.66% (inactive) in test [5] and -3.87% (inactive) in test [6].

Turning to `CCOc1nc(NCCC2=CCCCC2)nc(N2CCOCC2)n1`, the viability is 102% (inactive) in test [1]; 95.8% (inactive) in test [2]; 96.7% (inactive) in test [3]; 82.1% in test [4] (setting [7]); 96.7% in test [4] (setting [8]). Also, in test [4] (H69AR cells + 2 uM doxorubicin), the differential viability (reversal) was 14.6% (inactive). For the same compound, the inhibition in test [5] was -3.33% (inactive); in test [6] it was 1.64% (inactive).

With `CC(N)C12CC3CC(C1)CC(C(C)N)(C3)C2` (centres undefined), the viability in test [1] is 87% (inactive); in test [2], 110% (inactive); in test [3], 101% (inactive); in test [4] (setting [7]), 89.4%; in test [4] (setting [8]) it was 101%. Further, the differential viability (reversal) in test [4] (H69AR cells + 2 uM doxorubicin) was 11.4% (inactive). The inhibition in test [5] is -3.6% (inactive); in test [6] it was -4.18% (inactive).

In the case of `C[N+](C)(C)CCCCCCCCCC[N+](C)(C)C`, the viability in test [1] was 106% (inactive); in test [2], 100% (inactive); in test [3], 104% (inactive); in test [4] (setting [7]) it was 90%; in test [4] (setting [8]), 104%. Also, in test [4] (H69AR cells + 2 uM doxorubicin), the differential viability (reversal) is 13.9% (inactive). Besides, the inhibition was 1.69% (inactive) in test [5] and -1.5% (inactive) in test [6].

In the case of `Cc1ccc(NC(=O)CN(C)S(=O)(=O)c2cccc3nsnc23)cc1Cl`, the viability in test [1] was 103% (inactive); in test [2], 83.3% (inactive); in test [3] it was 84.5% (inactive); in test [4] (setting [7]), 92.2%; in test [4] (setting [8]), 84.5%. Moreover, in test [4] (H69AR cells + 2 uM doxorubicin), the differential viability (reversal) was -7.79% (inactive). Also, the inhibition in test [5] is 1.76% (inactive); in test [6], -3.09% (inactive).

Consider `COc1ccc(/C=C/C(=O)Nc2ccccc2C(=O)O)cc1OC`, for which the viability in test [1] is 104% (inactive); in test [2] it was 64.4% (inactive); in test [3], 94.7% (inactive); in test [4] (setting [7]), 94.1%; in test [4] (setting [8]), 94.7%. For the same compound, the differential viability (reversal) in test [4] (H69AR cells + 2 uM doxorubicin) is 0.56% (inactive). For the same compound, the inhibition in test [5] is 0.78% (inactive); in test [6], -1.83% (inactive).

Consider `CCN(CCO)C(=O)CC(c1ccccc1)c1cc(Br)ccc1O` (centres undefined), for which the viability in test [1] was 101% (inactive); in test [2], 101% (inactive); in test [3], 93.8% (inactive); in test [4] (setting [7]), 97%; in test [4] (setting [8]), 93.8%. In addition, the differential viability (reversal) in test [4] (H69AR cells + 2 uM doxorubicin) was -3.22% (inactive). Besides, the results for the inhibition in test [5] and in test [6] were -2.3% (inactive) and -3.09% (inactive), respectively.

With `C[C@]12CC[C@@H]3c4ccc(O)cc4CC[C@H]3[C@@H]1CCC2=O`, the viability in test [1] was 120% (inactive); in test [2], 63.4% (inactive); in test [3], 91.8% (inactive); in test [4] (setting [7]) it was 87.1%; in test [4] (setting [8]), 91.8%. The differential viability (reversal) in test [4] (H69AR cells + 2 uM doxorubicin) is 4.7% (inactive). Besides, the inhibition in test [5] was -1.56% (inactive); in test [6], 0.5% (inactive).
